From PubChem
In the library only some 3.5% were active in any assay of this set; here they are far more common.
RGS4 pot: RGS4 potentiation or activation | B-score at 10 µM | HEK293 M3R/inducible RGS4, carbachol calcium flux Fluo4; stronger effect = lower value | 0.92% of 310,000 active;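 active = B-score of the integrated calcium signal more than 4 SD below the library mean, with starting fluorescence not abnormally high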;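 note: negative B-score means reduced calcium response which marks RGS4 activation or potentiation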
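Material: M3R-expressing HEK293 line, RGS4 induced by doxycycline | Schedule: Overnight RGS4 induction, 30 min dye load 37 °C, 20 min compound RT | Measured by: Fluo4 fluorescence kinetic imaging of calcium | Read-out: Integrated calcium ratio converted to B score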
MrgX1 antag: human MrgX1 receptor antagonism, primary screen | 1.3% of 310,000 active | B-score at 10 µM | MRGX1-HEK293 calcium flux, Fluo-4, BAM8-22 antagonism; stronger effect = lower value;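 active = calcium-response B-score plate-corrected more than 3 library SD below zero, starting fluorescence within 5 deviations, no agonist response on first addition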;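 note: peak minus trough fluorescence over baseline after final BAM8-22 challenge near maximal dose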
RGS4 block: human RGS4 inhibition; P49798; HEK293 M3R/RGS4 inducible, Fluo-4 calcium flux; stronger effect = higher value; triggered by carbachol at its EC20; B-score at 10 µM; 0.45% of 310,000 active;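 active = B-score, a plate-corrected calcium signal, over three deviations above library mean, with baseline fluorescence within five deviations of library mean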;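 note: RGS4 expression induced by doxycycline in cells with stable M3 receptor; B-score is computed from the integrated fluorescence ratio over baseline after carbachol; higher B-score means a larger calcium signal and so more RGS4 inhibition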
Target sequence (P49798 whole entry, looked up): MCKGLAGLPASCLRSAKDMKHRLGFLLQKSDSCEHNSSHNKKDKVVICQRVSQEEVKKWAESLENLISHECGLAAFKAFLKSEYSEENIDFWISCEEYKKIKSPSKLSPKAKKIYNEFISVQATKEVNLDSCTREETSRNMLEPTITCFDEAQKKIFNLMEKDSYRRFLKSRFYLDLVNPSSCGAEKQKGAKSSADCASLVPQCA
MrgX1 ag: activates human MrgX1 receptor signaling; Q96LB2; MrgX1-HEK293 cells, Fluo-4 calcium fluorescence, agonist mode; stronger effect = higher value; B-score at 10 µM; 0.44% of 310,000 active; AID 588627;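 active = calcium response B-score plate-corrected fluorescence ratio at least 3 library SD, with starting fluorescence B-score inside 5 SD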
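System – MrgX1-expressing HEK293 cells · Incubation – cells plated overnight, dye loaded 0.5 h 37 °C, 0.5 h room temperature · Technique – kinetic Fluo-4 NW fluorescence of intracellular calcium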
MrgX1 allo act: human MrgX1 positive allosteric modulation, primary screen; B-score at 10 µM; 0.63% of 310,000 active; MrgX1-HEK293, Fluo-4 calcium flux, FDSS; stronger effect = higher value;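 active = plate-corrected calcium response at least 3 library SD above typical, normal starting fluorescence, not activating the receptor alone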;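 note: compound read alongside a low EC10 to EC30 dose of BAM8-22 agonist; peak minus trough fluorescence over baseline measured at the second addition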
Starred values were filed as active, the others as inactive; i = inactive; . = not tested or not shown.

SMILES	RGS4 pot	MrgX1 antag	RGS4 block	MrgX1 ag	MrgX1 allo act
O=C(C1CCC1)N1CCN(c2ccnc3cc(Cl)ccc23)CC1	i	i	i	i	i
COCCNC(=O)CN1CCC(NC(=O)c2ccco2)CC1	i	i	i	i	i
Cc1cccc(NC(=O)CSc2ccc(C(N)=O)cc2[N+](=O)[O-])c1C	i	i	i	i	i
COc1ccccc1NC1=C(Cl)C(=O)N(C2CCCCC2)C1=O	i	i	i	i	7.6*
CC(C)(C)NC(=O)C(c1ccncc1)N(C(=O)Cn1nnc(-c2ccc(F)cc2)n1)c1ccc(F)cc1 (configuration not stated)	i	-5.6*	i	i	i
COc1ccc(-c2csc(Nc3ccccn3)n2)cc1OC	i	i	i	i	i
CC12CCC(C/C1=N\OC(=O)c1c(F)cccc1F)C2(C)C (configuration not stated)	i	i	i	54*	i
Cn1c(=O)c(C(=O)COC(=O)c2cc(C(F)(F)F)nc3c(C(F)(F)F)cccc23)c(N)n(CC2CC2)c1=O	-8.9*	-7.5*	i	i	i
COc1cc(C(=O)O)c2ccccc2n1	i	i	i	i	i
O=C1C2CCCN2C(c2cccc(Br)c2)N1c1ccc(F)cc1 (configuration not stated)	i	i	i	i	i
O=C(Cc1cn(Cc2cccc(Cl)c2)c2ccccc12)N1CCCCCC1	-7.2*	i	i	i	i
CCCCC(CC)C(=O)Nc1ncc([N+](=O)[O-])s1 (configuration not stated)	i	i	i	i	7.4*
O=C1/C(=C/c2ccc(O)c(O)c2)SC(=S)N1Nc1ccccc1	i	.	i	.	.
Cc1ccc(S(=O)(=O)N2CCC(=O)N(C(COCc3ccc(Cl)c(Cl)c3)Cc3ccccc3)CC2)cc1 (configuration not stated)	i	-6.1*	i	i	i
O=C1NN(c2ccccc2)C(=O)/C1=C\c1ccccc1	i	i	i	i	i
N=C1/C(=C/c2ccc(OCc3ccccc3)cc2)C(=O)N=C2SC(CC(=O)N3CCOCC3)=NN12	i	i	i	i	9.7*
COc1cc(/C=C(\C#N)c2ccccn2)ccc1OCc1ccccc1Cl	.	i	.	i	i
CC(C)c1ccccc1OCCCCN1CCCCC1	i	i	i	i	i
Cc1cccc(C)c1OCC(=O)NNC(=S)NC(=O)C1CC1	i	i	i	63*	i
CSc1ncccc1C(=O)Nc1ccc(S(=O)(=O)NC2=NCCCCC2)cc1	i	-4.6*	i	i	i
Cc1nc(Cl)c(C#N)cc1-c1ccccc1	i	i	i	i	i
COc1ccc(-n2cc(-c3ccccc3)c3c(N4CC(C)OC(C)C4)ncnc32)cc1 (configuration not stated)	-7*	i	i	i	i
COc1ccc(NC(=O)CSCC(=O)NC2(C)CCS(=O)(=O)C2)cc1 (configuration not stated)	i	i	i	i	i
Cc1ccc(-c2nnc(COC(=O)c3cc(=O)[nH]c4ccccc34)o2)cc1	i	i	i	i	i
COc1ccc2c(=O)c(-c3ccccc3C)c(C)oc2c1	i	i	i	i	9.3*
CS(=O)(=O)N(Cc1ccco1)CC(O)Cn1cc(C=O)c2ccccc21 (configuration not stated)	i	-5.7*	i	i	i
Cc1ccc(/C=C2\Oc3c(ccc(O)c3CN3CCN(CCO)CC3)C2=O)cc1	-10*	i	i	i	i
COc1ccccc1N1CCN(C(=O)c2sc3nc(C)nc(N4CCN(c5ccccn5)CC4)c3c2C)CC1	-8.2*	i	i	i	i
Cc1sc(NC(=O)c2ccco2)c(C(c2cccnc2)N2CCC(C)CC2)c1C (configuration not stated)	-7.9*	i	i	i	i
